This note sets out measurements from ChEMBL document CHEMBL1800073, “Inhibition of 1-deoxy-D-xylulose-5-phosphate reductoisomerase by lipophilic phosphonates: SAR, QSAR, and crystallographic studies” (J Med Chem, 2011).

Assay [1] in a line: Inhibition of Escherichia coli recombinant DXR using DXP as substrate and MgCl2 as cofactor preincubated for 10 mins. In outline:
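Purified enzyme at 10 nM in 50 mM HEPES pH 7.5 with 2 mM MgCl2, 50 µM NADPH and 25 µg/mL BSA. Inhibitor was preincubated with the enzyme for 10 min at 30 °C, then 100 µM DXP was added. IC50 came from dose-response fits of initial velocities, at least three experiments.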

The subject of assay [2] is Escherichia coli. The experiment in a line: Inhibition of Escherichia coli recombinant DXR using DXP as substrate and MgCl2 as cofactor at 100 uM preincubated for 10 mins. A digest of the protocol: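 Purified recombinant EcDXR (10 nM) with 2 mM MgCl2, 50 µM NADPH, 50 mM HEPES pH 7.5, 25 µg/mL BSA. Inhibitor pre-incubated with enzyme 10 min at 30 °C; reaction started with 100 µM DXP; NADPH consumption followed at 340 nm.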

For assay [3], the target named is T1, 1-deoxy-D-xylulose 5-phosphate reductoisomerase (Mycobacterium tuberculosis) (UniProt P9WNS1).
T1 sequence (whole entry): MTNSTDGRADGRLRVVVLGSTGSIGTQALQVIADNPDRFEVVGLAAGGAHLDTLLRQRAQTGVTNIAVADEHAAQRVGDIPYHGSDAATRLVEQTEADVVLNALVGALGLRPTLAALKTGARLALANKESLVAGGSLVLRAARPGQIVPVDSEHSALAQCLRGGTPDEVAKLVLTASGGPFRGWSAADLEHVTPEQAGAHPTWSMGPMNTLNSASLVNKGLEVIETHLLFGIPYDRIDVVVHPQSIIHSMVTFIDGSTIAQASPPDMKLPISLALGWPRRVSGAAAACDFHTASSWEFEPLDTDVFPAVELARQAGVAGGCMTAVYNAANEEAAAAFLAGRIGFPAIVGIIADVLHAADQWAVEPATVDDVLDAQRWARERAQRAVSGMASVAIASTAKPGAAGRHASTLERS
The assay can be described thus: Inhibition of Mycobacterium tuberculosis recombinant DXR expressed in Escherichia coli BL21 (DE3) using DXP as substrate and MgCl2 as cofactor at 100 uM preincubated for 10 mins. In outline:
(§1)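 Assay used 50 nM enzyme in 50 mM HEPES pH 7.6 with 4 mM MgCl2, 50 µM NADPH and 25 µg/mL BSA, plus 100 µM DXP added after a 10 min, 30 °C preincubation. IC50 came from initial velocities, at least three experiments.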

Assay [4] deals with T2, 1-deoxy-D-xylulose 5-phosphate reductoisomerase (Mycobacterium tuberculosis, UniProt P9WNS1).
T2 sequence (P9WNS1 whole entry): T1 sequence (whole entry)
The experiment in a line: Inhibition of Mycobacterium tuberculosis recombinant DXR expressed in Escherichia coli BL21 (DE3) using DXP as substrate and MgCl2 as cofactor preincubated for 10 mins. In outline: as §1

The nature of assay [5]: Inhibition of DXR.

Active and inactive are the calls of the source. The calls are words filed in the database; no cut-off is given here.

What is called pKi is −log10 of the Ki, conventionally taken in molar units. For orientation: Ki means a measure of affinity in units of concentration, obtained from inhibition or displacement. The IC50 is the concentration that inhibits the measured activity by half. Low readings indicate greater potency in that assay, high ones weaker potency in that assay.

Regarding `O=C(O)Cc1ccncc1`, the negative logarithm of the Ki (pKi) in assay [1] is 3.52. Further, the inhibition result in assay [2] and in assay [3] was “inactive” throughout.

For `COc1cccc(-c2ccc(CP(=O)(O)O)nc2)c1`, in assay [1], the Ki was 3.6 µM and the pKi is 5.46. Moreover, the inhibition entry in assay [3] is “inactive”.

`CC(=O)N(O)CCCP(=O)(O)O` [FR-900098]: the inhibition constant (Ki) in assay [4] turned out to be 0.13 µM. Further, in assay [1], the inhibitory constant (Ki) was determined as 0.019 µM and the pKi was determined as 7.72.

For `O=P(O)(O)C(Nc1nccc2ccccc12)P(=O)(O)O`, the inhibitory constant (Ki) in assay [1] worked out at 6.3 µM. For the same compound, the IC50 in assay [5] worked out at 4 µM.

In the case of `O=P(O)(O)CCCc1ccccn1`, in assay [1], the Ki came out at 9.5 µM and the pKi amounted to 5.02. Also, the inhibition entry in assay [3] was “inactive”.

`Cc1ccc(-c2ccc(CP(=O)(O)O)nc2)cc1`: in assay [1], the Ki came to 3.9 µM and the pKi came out at 5.41. The inhibition entry in assay [3] was “inactive”.

`O=P(O)(O)Cc1ccc(Br)cn1`: the results for the inhibition constant Ki in assay [4] and in assay [1] were 45.2 µM and 6.7 µM, respectively. Besides, the pKi in assay [1] turned out to be 5.17.

In the case of `O=P(O)(O)Cc1ccc(Cl)c(Cl)c1`, the negative logarithm of the Ki (pKi) in assay [1] was found to be 3.52. Also, the inhibition result in assay [2] and in assay [3] was “inactive” each time.

As to `O=C(O)Cc1cccnc1`, in assay [1], the pKi was below 3.52. For the same compound, the inhibition result in assay [2] and in assay [3] was “inactive” throughout.

For the compound `O=C(Cc1ccccn1)NO`, the negative-log Ki (pKi) in assay [1] came out at 3.52. The inhibition entry in assay [2] and in assay [3] was “inactive” in each case.

On to `O=P(O)(O)Cc1ccc(-c2ccc3ccccc3c2)cn1`, for which, in assay [1], the Ki worked out at 13.9 µM and the pKi is 4.86. Further, the inhibition result in assay [3] is “inactive”.

`O=P(O)(O)Cc1cnccn1`: in assay [1], the Ki is 11.2 µM and the pKi is 4.95. Further, the inhibition result in assay [3] was “inactive”.

On to `O=P(O)(O)Cc1ccccc1` [BENZYLPHOSPHONIC ACID], for which the pKi in assay [1] is 3.52. Moreover, the inhibition result in assay [2] and in assay [3] was “inactive” each time.

On to `O=P(O)(O)Cc1ccc(-c2ccc(Cl)cc2)cn1`, for which, in assay [1], the inhibition constant Ki was determined as 1.6 µM and the negative logarithm of the Ki (pKi) amounted to 5.8. For the same compound, in assay [3], the inhibition result was “inactive”.

As to `O=P(O)(O)c1ccccn1`, the pKi in assay [1] was 3.52. In addition, the inhibition entry in assay [2] and in assay [3] was “inactive” in each case.

Consider `O=P(O)(O)CCc1ccccn1`, for which, in assay [1], the Ki is 18.6 µM and the negative-log Ki (pKi) came to 4.73. Moreover, in assay [3], the inhibition entry is “inactive”.

Take `O=c1ccc(-c2ccccc2)cn1O` [1-HYDROXY-5-PHENYLPYRIDIN-2(1H)-ONE]: the results for the Ki in assay [4] and in assay [1] were 21.8 µM and 0.7 µM, respectively.

In the case of `O=P(O)(O)Cc1cccc(-c2ccccc2)n1`, in assay [1], the Ki worked out at 3.5 µM and the pKi is 5.46. The inhibition result in assay [3] is “inactive”.

Take `O=c1ccc(CP(=O)(O)O)cn1O`: the negative-log Ki (pKi) in assay [1] is reported as 3.52. Further, the inhibition result in assay [2] and in assay [3] was “inactive” in each case.

As to `O=P(O)(O)Cc1cc(Br)ccn1`, the inhibition constant Ki in assay [4] amounted to 32.7 µM. Besides, in assay [1], the Ki worked out at 3.5 µM and the pKi is 5.46.

For `O=S(=O)(O)Cc1ccc(-c2ccccc2)cn1`, the pKi in assay [1] is below 3.52. For the same compound, the inhibition result in assay [2] and in assay [3] was “inactive” throughout.

Regarding `O=P(O)(O)Cc1ccc(-c2ccccc2)cn1`, in assay [4], the inhibitory constant (Ki) was 3.2 µM. Moreover, in assay [1], the Ki came out at 0.42 µM and the pKi stood at 6.38.

For `O=P(O)(O)Cc1ccc(O)cn1`, in assay [4], the inhibition constant Ki amounted to 17.3 µM. In assay [1], the inhibition constant Ki stood at 0.7 µM and the pKi came to 6.15.

As for `O=P(O)(O)CCc1ccccc1`, in assay [1], the pKi is reported as 3.52. In addition, the inhibition result in assay [2] and in assay [3] was “inactive” throughout.

Consider `O=P(O)(O)Cc1cc(-c2ccccc2)ccn1`, for which the inhibition constant Ki in assay [4] was 6.9 µM. Further, in assay [1], the inhibition constant Ki was determined as 1.1 µM and the pKi is given as 5.96.

As for `O=P(O)(O)Cc1cccc(Br)n1`, in assay [1], the inhibition constant (Ki) stood at 3.6 µM and the pKi turned out to be 5.46. Also, the inhibition result in assay [3] is “inactive”.

In the case of `O=P(O)(O)Cc1ccc2ccccc2n1`, the Ki is 6.9 µM in assay [4] and 7.9 µM in assay [1]. Besides, the pKi in assay [1] was found to be 5.1.

On to `O=C(O)c1ccccn1` [2-PICOLINIC ACID], for which the pKi in assay [1] is given as 3.52. The inhibition result in assay [2] and in assay [3] was “inactive” in each case.

For the compound `O=P(O)(O)CCc1ccccc1O`, the pKi in assay [1] is recorded as 3.52. In addition, the inhibition entry in assay [2] and in assay [3] was “inactive” throughout.

Consider `O=C(O)c1ccc(-c2ccccc2)cn1`, for which, in assay [1], the negative logarithm of the Ki (pKi) is below 3.52. Besides, the inhibition result in assay [2] and in assay [3] was “inactive” each time.

With `O=P(O)(O)Cc1ccccn1` [PYRIDIN-2-YLMETHYLPHOSPHONIC ACID], the inhibitory constant (Ki) in assay [4] amounted to 1.6 µM; in assay [1], 2.3 µM. Besides, the pKi in assay [1] came out at 5.64.

For `O=P(O)(O)Cc1cccnc1`, in assay [1], the inhibitory constant (Ki) was 5 µM and the pKi was determined as 5.3. Moreover, the inhibition result in assay [3] was “inactive”.

In the case of `O=P(O)(O)Cc1ccc(OCc2ccccc2)cn1`, the pKi in assay [1] is given as 3.52. Moreover, the inhibition result in assay [2] and in assay [3] was “inactive” each time.

As for `O=C(NO)c1ccccn1`, the negative-log Ki (pKi) in assay [1] is below 3.52. Besides, the inhibition result in assay [2] and in assay [3] was “inactive” in each case.

In the case of `O=P(O)(O)C(Nc1ccc(Cl)cn1)P(=O)(O)O`, in assay [1], the inhibition constant Ki came to 15.3 µM. This compound came in with an IC50 in assay [5] of 7 µM. Besides, the inhibition result in assay [3] was “inactive”.

With `O=C(O)Cc1ccc(-c2ccccc2)cn1`, the pKi in assay [1] was below 3.52. The inhibition entry in assay [2] and in assay [3] was “inactive” in each case.

On to `O=C(Cc1ccc(-c2ccccc2)cn1)NO`, for which the negative logarithm of the Ki (pKi) in assay [1] was below 3.52. In addition, the inhibition entry in assay [2] and in assay [3] was “inactive” in each case.

On to `O=P(O)(O)Cc1ccc(-c2ccc(F)cc2)cn1`, for which the Ki in assay [4] worked out at 50.7 µM. Further, in assay [1], the Ki worked out at 1.1 µM and the pKi came out at 5.96.

Consider `O=P(O)(O)c1ccccc1` [PHENYLPHOSPHONIC ACID], for which the pKi in assay [1] was 3.52. Also, the inhibition entry in assay [2] and in assay [3] was “inactive” in each case.

For `CC(=O)N(O)CCC(c1ccc(Cl)c(Cl)c1)P(=O)(O)O` (racemic), the Ki in assay [4] came to 1.5 µM. Also, in assay [1], the inhibitory constant (Ki) was determined as 0.036 µM and the pKi turned out to be 7.44.

For the compound `O=P(O)(O)Cc1ccncc1`, the Ki in assay [4] is 6.8 µM. In assay [1], the Ki came to 3.5 µM and the negative-log Ki (pKi) was 5.46.

Regarding `O=c1cccc(CCP(=O)(O)O)[nH]1`, in assay [1], the pKi was found to be 3.52. For the same compound, the inhibition result in assay [2] and in assay [3] was “inactive” in each case.

Regarding `O=P(O)(O)Cc1ccncn1`, the inhibition constant (Ki) in assay [4] is 12.4 µM. For the same compound, in assay [1], the Ki worked out at 3.5 µM and the pKi amounted to 5.46.

For the compound `O=CN(O)CCC(c1ccc(Cl)c(Cl)c1)P(=O)(O)O` (centres undefined), in assay [4], the Ki is 1.2 µM. Also, in assay [1], the inhibition constant Ki was found to be 0.058 µM and the pKi is 7.24.

Take `O=P(O)(O)Cc1cc(-c2ccc(F)cc2)ccn1`: in assay [1], the Ki came to 3.5 µM and the pKi was determined as 5.46. Further, the inhibition entry in assay [3] was “inactive”.

On to `O=P(O)(O)Cc1cccc(O)c1O`, for which the pKi in assay [1] is recorded as 3.52. In addition, the inhibition result in assay [2] and in assay [3] was “inactive” throughout.

Regarding `O=C(O)Cc1ccccn1`, the pKi in assay [1] was found to be 3.52. Besides, the inhibition result in assay [2] and in assay [3] was “inactive” throughout.
